Results published in publication PMC10053980 (ACS infectious diseases, 2023).
Where two headings read alike, the source gives them in different places.

Key:
[1] = tested on: P. falciparum Dd2 (PfDd2, parent); experiment: Asexual blood-stage growth inhibition; format: cell-based; conditions: Plasmodium falciparum
[2] = tested on: PfDHODH (DSM265-resistant); experiment: [3H]-hypoxanthine incorporation assay, cross-resistance panel; format: cell-based, Plasmodium falciparum
Summary of the method: (§1)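 Cross-resistance was measured by a modified [3H]-hypoxanthine incorporation assay. Fold differences for lab-generated resistant lines are relative to the Dd2 parent. Values are means from two independent experiments.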

[3] = tested on: PfeEF2^Y186N (DDD107498-resistant); experiment: [3H]-hypoxanthine incorporation assay, cross-resistance panel; format: cell-based, Plasmodium falciparum
[4] = tested on: PfCARL^I1139K (KAF156-selected); experiment: [3H]-hypoxanthine incorporation assay, cross-resistance panel; format: cell-based, Plasmodium falciparum; conditions: PfCARL^I1139K relative to parent line Dd2
Summary of the method: as §1

7G8 = experiment: [3H]-hypoxanthine incorporation assay, cross-resistance panel; format: cell-based, Plasmodium falciparum
Dd2 = experiment: as above; format: cell-based, Plasmodium falciparum
[5] = tested on: P. falciparum strain NF54 stage V gametocytes, male gametes; experiment: Dual gamete formation assay; format: cell-based, Plasmodium falciparum; conditions: 1 μM, 48 h
[6] = tested on: P. berghei liver stage (Pb-Luc sporozoites); experiment: Liver stage activity assay; format: cell-based; conditions: Plasmodium berghei, read-out: Liver-stage EC50
in vitro = in vitro ADME; conditions: human, microsomes
HepG2 cytotoxicity = format: cell-based; conditions: human, HepG2 cells
Summary of the method: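 HepG2 cells (600 per well) in EMEM with 5% heat-inactivated FBS and 2 mM glutamine received test compound and were incubated 72 h at 37 °C, 5% CO2. Viability was read by CellTiter Glo (intracellular ATP). CD437 and methotrexate served as positive controls. Two biological runs, each in technical triplicate.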

PfD10 attB + yDHODH = experiment: Asexual blood-stage growth inhibition; format: cell-based, Plasmodium falciparum; conditions: Saccharomyces cerevisiae, read-out: PfD10 attB + yDHODH EC50
Summary of the method: (§2)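 Ring-stage parasites (2% hematocrit, 0.5% parasitemia, final DMSO 0.5%) were exposed to a concentration range for 72 h at 37 °C, 5% CO2. Plates were frozen for at least 16 h and thawed, then SYBR Green lysis buffer was added. Fluorescence was read at 485 nm excitation and 535/528 nm emission. DSM265 (0.8–100 nM) served as plate control. EC50 came from four-parameter nonlinear regression, in technical triplicates with at least 3 biological replicates.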

[7] = tested on: PfCARL^L830I (S)-SW703-resistant Dd2 clones; experiment: Asexual blood-stage EC50; format: cell-based, Plasmodium falciparum
TM90C2B = experiment: [3H]-hypoxanthine incorporation assay, cross-resistance panel; format: cell-based, Plasmodium falciparum
Dd2-Polδ (parent) = experiment: Asexual blood-stage EC50; format: cell-based; conditions: Plasmodium falciparum, DD2, read-out: (S)-SW703 EC50
Summary of the method: as §2

[8] = tested on: PfCARL^S1057T (S)-SW703-resistant Dd2 clones; experiment: Asexual blood-stage EC50; format: cell-based, Plasmodium falciparum
K1 = experiment: [3H]-hypoxanthine incorporation assay, cross-resistance panel; format: cell-based, Plasmodium falciparum
[9] = tested on: P. falciparum 3D7 (Pf3D7); experiment: Asexual blood-stage growth inhibition; format: cell-based; conditions: Plasmodium falciparum, 3D7, 72 h, read-out: Pf3D7 EC50
NF54 = experiment: [3H]-hypoxanthine incorporation assay, cross-resistance panel; format: cell-based; conditions: Plasmodium falciparum, NF54, read-out: (S)-SW703 EC50
[10] = tested on: PfACT^Q116K (S)-SW703-resistant Dd2 clone; experiment: Asexual blood-stage EC50; format: cell-based, Plasmodium falciparum; conditions: for EC50: Plasmodium falciparum
Summary of the method: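 Cloned resistant parasites were exposed to test compound or KAF156 over a concentration range for 72 h at 37 °C (2% hematocrit, 0.5% parasitemia, 0.5% DMSO). Freeze–thaw was followed by SYBR Green lysis and fluorescence at 485/535 or 528 nm. EC50 was fitted by four-parameter regression. Fold shift is relative to the Dd2 parent. Technical triplicates, at least three independent experiments.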

RF12 (PH-1263-C) = experiment: [3H]-hypoxanthine incorporation assay, cross-resistance panel; format: cell-based, Plasmodium falciparum
PfD10 attB = experiment: Asexual blood-stage growth inhibition; format: cell-based; conditions: Plasmodium falciparum, read-out: PfD10 attB EC50
Summary of the method: as §2

[11] = tested on: P. falciparum strain 3D7A; experiment: Two color flow cytometry rate of kill assay; format: cell-based, Plasmodium falciparum; conditions: 0, 24 or 48 h exposure at 10X EC50; compared with chloroquine and artesunate
[12] = tested on: PfPI4K^S743T (MMV390048-resistant); experiment: [3H]-hypoxanthine incorporation assay, cross-resistance panel; format: cell-based, Plasmodium falciparum
[13] = tested on: P. falciparum strain NF54 stage V gametocytes, female gametes; experiment: Dual gamete formation assay; format: cell-based; conditions: Plasmodium falciparum, NF54, read-out: Inhibition of female gamete formation
[14] = tested on: PfCytB^I22L (ELQ300-resistant); experiment: [3H]-hypoxanthine incorporation assay, cross-resistance panel; format: cell-based, Plasmodium falciparum
[15] = tested on: PfCARL^Q821H (S)-SW703-resistant Dd2 clones; experiment: Asexual blood-stage EC50; format: cell-based, Plasmodium falciparum
physchem = format: physicochemical; conditions: kinetic from dmso stock
[16] = tested on: PfCARL^L1073I C2 clone beta (Polδ mutant); experiment: Asexual blood-stage EC50; format: cell-based, Plasmodium falciparum; conditions: for EC50: Plasmodium falciparum
PfCARL L1073Q mutants = conditions: cited from earlier work
[17] = tested on: PfACT^S242* CRISPR mutant; conditions: cited from earlier work
[18] = Plasmodium falciparum, read-out: (S)-SW703 EC50
[19] = Flask 1 clone B4, PfCARL^L830I, vs Dd2 parent
[20] = Flask 3 clone D11, PfCARL^S1057T, vs Dd2 parent
[21] = Flask 4 clone F2, PfACT^Q116K, vs Dd2 parent
[22] = Flask 2 clone F3, PfCARL^Q821H, vs Dd2 parent

Structure (SMILES): Cc1cccc(C)c1CC1CN(C(=O)[C@@H](N)Cc2ccc(O)cc2)C1 [(S)-SW703, (S)-2-amino-1-(3-(2,6-dimethylbenzyl)azetidin-1-yl)-3-(4-hydroxyphenyl)propan-1-one]
- EC50 ([1]; DD2, 72 h, read-out: PfDd2 EC50): 810 ± 150 nM
- (S)-SW703 EC50 fold shift ([2]; PfDHODH relative to parent line Dd2): 0.95 fold
- EC50 ([2]; Plasmodium falciparum, DSM265, read-out: (S)-SW703 EC50): 290 ± 9 nM
- (S)-SW703 EC50 fold shift ([3]; PfeEF2^Y186N relative to parent line Dd2): 0.91 fold
- EC50 ([3]; {}): 270 ± 25 nM
- (S)-SW703 EC50 fold shift [4]: > 16.6 fold
- (S)-SW703 EC50 fold shift (7G8; 7G8 relative to NF54): 1.2 fold
- EC50 (7G8; [18]): 410 ± 32 nM
- (S)-SW703 EC50 fold shift (Dd2; Dd2 relative to NF54): 0.88 fold
- EC50 (Dd2; Plasmodium falciparum, DD2, read-out: (S)-SW703 EC50): 300 ± 31 nM
- Inhibition of male gamete formation [5]: 18.3%
- EC50 [6]: 570 ± 210 nM
- microsomal CLint (in vitro): 197 µL/min/mg
- CC50 at 72 h (HepG2 cytotoxicity): > 50000 nM
- EC50 (PfD10 attB + yDHODH): 1300 nM
- (S)-SW703 EC50 fold shift [7, 19]: 31 fold
- (S)-SW703 EC50 fold shift ([7]; Flask 1 clone F9, PfCARL^L830I, vs Dd2 parent): 31 fold
- (S)-SW703 EC50 fold shift ([7]; Flask 2 clone C5, PfCARL^L830I, vs Dd2 parent): 32 fold
- (S)-SW703 EC50 fold shift ([7]; Flask 2 clone E8, PfCARL^L830I, vs Dd2 parent): 27 fold
- EC50 (TM90C2B; Plasmodium falciparum, TM90C2B, read-out: (S)-SW703 EC50): 370 ± 41 nM
- (S)-SW703 EC50 fold shift (TM90C2B; TM90C2B relative to NF54): 1.1 fold
- EC50 (Dd2-Polδ (parent)): 930 ± 110 nM
- (S)-SW703 EC50 fold shift ([8]; Flask 1 clone G3, PfCARL^S1057T, vs Dd2 parent): 12 fold
- (S)-SW703 EC50 fold shift [8, 20]: 15 fold
- (S)-SW703 EC50 fold shift ([8]; Flask 3 clone G5, PfCARL^S1057T, vs Dd2 parent): 16 fold
- (S)-SW703 EC50 fold shift ([8]; Flask 4 clone D4, PfCARL^S1057T, vs Dd2 parent): 12 fold
- (S)-SW703 EC50 fold shift ([8]; Flask 4 clone G3, PfCARL^S1057T, vs Dd2 parent): 14 fold
- (S)-SW703 EC50 fold shift (K1; K1 relative to NF54): 1.0 fold
- EC50 (K1; [18]): 350 ± 39 nM
- EC50 [9]: 780 ± 92 nM
- EC50 (NF54): 340 ± 36 nM
- (S)-SW703 EC50 fold shift [10, 21]: 2.3 fold
- EC50 ([10]; DD2, read-out: (S)-SW703 EC50): 1900 ± 240 nM
- EC50 (RF12 (PH-1263-C); [18]): 370 ± 10 nM
- (S)-SW703 EC50 fold shift (RF12 (PH-1263-C); RF12 relative to NF54): 1.1 fold
- EC50 (PfD10 attB): 1500 nM
- Rate of kill (killing kinetics) [11]: fast-killing mechanism
- (S)-SW703 EC50 fold shift ([12]; PfPI4K^S743T relative to parent line Dd2): 0.97 fold
- EC50 ([12]; {}): 290 ± 42 nM
- inhibition at 1 µM [13]: 1.2 ± 1.7%
- (S)-SW703 EC50 fold shift ([14]; PfCytB^I22L relative to parent line Dd2): 0.75 fold
- EC50 ([14]; {}): 230 ± 46 nM
- (S)-SW703 EC50 fold shift [15, 22]: 52 fold
- (S)-SW703 EC50 fold shift ([15]; Flask 3 clone D7, PfCARL^Q821H, vs Dd2 parent): 60 fold
- solubility (physchem; pH 2, simulated gastric fluid): > 34 µg/mL
- solubility (physchem; pH 6.5, aqueous buffer): > 34 µg/mL
- (S)-SW703 EC50 fold shift ([16]; C2 clone beta, PfCARL^L1073I, vs Dd2-Polδ parent): 9.5 fold
- EC50 ([16]; read-out: (S)-SW703 EC50): 8800 ± 1200 nM

Structure (SMILES): CC1(C)c2nc(-c3ccc(F)cc3)c(Nc3ccc(Cl)cc3)n2CCN1C(=O)CN [GNF179]
- resistance conferred by PfCARL L1073Q (PfCARL L1073Q mutants): did not confer resistance
- resistance conferred by PfACT^S242* CRISPR mutant [17]: high-level resistance
- fold resistance of parasites bearing PfCARL^Q821H mutations ([15]; cross-resistance of (S)-SW703-resistant clones): about 5 fold

Structure (SMILES): CC1(C)c2nc(-c3ccc(F)cc3)c(Nc3ccc(F)cc3)n2CCN1C(=O)CN [KAF156, reference compound]
- EC50 ([1]; DD2, read-out: KAF156 EC50): 12 ± 1.7 nM
- resistance conferred by PfCARL L1073Q (PfCARL L1073Q mutants): did not confer resistance
- resistance conferred by PfACT^S242* CRISPR mutant [17]: high-level resistance
- KAF156 EC50 fold shift [7, 19]: 1.8 fold
- EC50 ([7]; Plasmodium falciparum, DD2, read-out: KAF156 EC50, Flask 1 clone B4, PfCARL^L830I): 22 ± 3.4 nM
- KAF156 EC50 fold shift [8, 20]: 1.5 fold
- EC50 ([8]; Plasmodium falciparum, DD2, read-out: KAF156 EC50, Flask 3 clone D11, PfCARL^S1057T): 18 ± 1.8 nM
- KAF156 EC50 fold shift [10, 21]: 1.8 fold
- EC50 ([10]; DD2, read-out: KAF156 EC50): 22 ± 4.5 nM
- KAF156 EC50 fold shift [15, 22]: 4.7 fold
- EC50 ([15]; Plasmodium falciparum, DD2, read-out: KAF156 EC50, Flask 2 clone F3, PfCARL^Q821H): 57 ± 6.6 nM
- EC50 ([16]; read-out: KAF156 EC50): 16 ± 2.7 nM
